Active and inactive are the calls of the source. The calls are words filed in the database; no cut-off is given here.
Tests used:
Rattus norvegicus [1] = assay: Antiinflammatory activity in Wistar albino rat assessed as inhibition of turpentine oil-induced granuloma at 20 mg/kg, po qd for 7 days post turpentine oil challenge measured on day 8; assay type: functional
In short: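 In ether-anaesthetized male Wistar rats (five per group) a dorsal subcutaneous pouch is formed with 2 mL air, then 0.5 mL turpentine oil is injected. Oral dosing at 20 mg/kg starts 1 h before turpentine and continues 7 days. On day 8 the exudate is drawn by syringe and its volume recorded; % inhibition = (Vcontrol − Vtreated)/Vcontrol × 100.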

THP-1 [2] = assay: Antiinflammatory activity in human THP1 cells assessed as reduction in LPS and IFN-gamma-induced MCP level after 24 hrs; assay type: functional, cell-based
In short: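 THP-1 cells (5 × 10^5 cells/mL, DMEM-F12 with 5% FBS) pretreated 15 min with compound or DMSO vehicle, then stimulated with 0.5 µg/mL LPS plus 150 U/mL IFN-γ. After 24 h, MCP-1 in cell-free medium measured by ELISA. IC50 estimated from concentration–response; randomized block ANOVA.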

THP-1 [3] = assay: Neuroprotective activity against LPS and IFN-gamma-stimulated neurotoxin production in human THP1 cell assessed as inhibition of THP1 cell secretion-induced toxicity to human SH-SY5Y cells after 72 hrs by MTT assay; assay type: functional, cell-based; details: for IC50: THP-1, 72 h
In short: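 THP-1 cells pretreated 15 min with compound, then stimulated with LPS (0.5 µg/mL) plus IFN-γ (150 U/mL) for 24 h. Cell-free supernatant transferred to SH-SY5Y cells plated 24 h earlier (2 × 10^5 cells/mL). After 72 h, SH-SY5Y viability read by MTT (0.5 mg/mL, 1 h, 37 °C, OD570) or by LDH release (OD490, relative to Triton X-100 lysis). IC50 estimated.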

[4] = molecular target: T1, Prostaglandin G/H synthase 2 (Homo sapiens) (UniProt P35354); assay: Inhibition of human COX2 at 100 uM
T1 sequence (whole entry): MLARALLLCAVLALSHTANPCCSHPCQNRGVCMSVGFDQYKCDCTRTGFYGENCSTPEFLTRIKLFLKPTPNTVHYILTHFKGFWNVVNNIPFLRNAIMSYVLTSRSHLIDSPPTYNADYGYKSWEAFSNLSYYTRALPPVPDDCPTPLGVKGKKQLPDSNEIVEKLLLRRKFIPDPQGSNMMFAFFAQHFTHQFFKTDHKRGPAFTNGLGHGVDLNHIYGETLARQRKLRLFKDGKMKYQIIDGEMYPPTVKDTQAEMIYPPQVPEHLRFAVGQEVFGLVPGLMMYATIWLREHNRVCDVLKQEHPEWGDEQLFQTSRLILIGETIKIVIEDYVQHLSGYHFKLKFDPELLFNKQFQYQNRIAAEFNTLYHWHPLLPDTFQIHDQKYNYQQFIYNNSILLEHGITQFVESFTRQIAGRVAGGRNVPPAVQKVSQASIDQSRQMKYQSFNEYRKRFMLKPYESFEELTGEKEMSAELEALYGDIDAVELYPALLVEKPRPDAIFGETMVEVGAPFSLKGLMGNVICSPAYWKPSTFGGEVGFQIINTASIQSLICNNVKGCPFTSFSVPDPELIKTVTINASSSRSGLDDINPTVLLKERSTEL
In short: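 Screening kit with ovine COX-1 and human recombinant COX-2, run per manufacturer's protocol; percent inhibition of prostaglandin production measured for each isoform.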

SH-SY5Y = assay: Neuroprotective activity in human SH-SY5Y cells; assay type: functional, cell-based
In short: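 SH-SY5Y cells seeded at 2 × 10^5/mL in DMEM-F12 with 5% FBS; after 24 h medium replaced by supernatant of THP-1 cells stimulated 24 h with LPS + IFN-γ, or by medium containing 250 µM H2O2, with compound added at transfer. Cell death measured by LDH assay 72 h later; five independent experiments; randomized block ANOVA.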

Rattus norvegicus [5] = assay: Antiinflammatory activity in Wistar albino rat assessed as inhibition of formalin-induced paw edema at 20 mg/kg, po administered 1 hr prior to formalin challenge measured after 1 hr relative to control; assay type: functional
In short: (§1)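 Male Wistar rats, 180–200 g, groups of five; single oral dose 1 h before 2% formalin (0.1 mL) into subplantar left hind paw under light ether anaesthesia. Paw volume read by water plethysmometer at baseline and 1, 2, 3, 4 h; % inhibition = control (Vt−Vo) minus treated (Vt−Vo), over control, ×100. Means ± SEM; ANOVA with Student–Newman–Keuls.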

Rattus norvegicus [6] = assay: Antiinflammatory activity in Wistar albino rat assessed as inhibition of formalin-induced paw edema at 20 mg/kg, po administered 1 hr prior to formalin challenge measured after 3 hrs relative to control; assay type: functional; in short: as §1
Rattus norvegicus [7] = assay: Antiinflammatory activity in Wistar albino rat assessed as inhibition of formalin-induced paw edema at 20 mg/kg, po administered 1 hr prior to formalin challenge measured after 4 hrs relative to control; assay type: functional; in short: as §1
Rattus norvegicus [8] = assay: Antiinflammatory activity in Wistar albino rat sub-acute inflammatory model assessed as inhibition of formalin-induced paw edema at 20 mg/kg, po administered 1 hr prior to formalin challenge measured on day 1 relative to control; assay type: functional
In short: (§2)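 Male Wistar rats, 180–200 g, five per group, dosed orally 20 mg/kg daily for 7 consecutive days. Formalin (2%, 0.1 mL) injected subplantar into left hind paw under light ether 1 h after dosing, repeated on day 3. Paw volume measured plethysmographically on days 1 and 8; inhibition expressed relative to untreated controls.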

Rattus norvegicus [9] = assay: Antiinflammatory activity in Wistar albino rat sub-acute inflammatory model assessed as inhibition of formalin-induced paw edema at 20 mg/kg, po administered 1 hr prior to formalin challenge measured on day 8 relative to control; assay type: functional; in short: as §2
Rattus norvegicus [10] = assay: Antiinflammatory activity in po dosed Wistar albino rat assessed as inhibition of formalin-induced paw edema after 3 hrs relative to control; assay type: functional
[11] = Acute toxicity in Wistar albino rat after 24 hrs; assay type: organism-based; details: in vivo, read-out: ALD50
In short: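 Male Wistar albino rats (180–200 g), fasted 24 h, groups of five; compound given orally in graded doses of 0.1–3.0 g/kg. Mortality recorded at each dose after 24 h to estimate approximate acute lethal dose (ALD50).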

THP-1 [12] = assay: Cytotoxicity against human THP1 cells assessed as reduction in cell viability; assay type: cell-based
In short: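 THP-1 cells in DMEM-F12 with 5% FBS, 24-well plates, pretreated 15 min with compound or DMSO vehicle, then stimulated with LPS 0.5 µg/mL plus IFN-γ 150 U/mL for 24 h. Death read as supernatant LDH (iodonitrotetrazolium formazan, 490 nm, fraction of Triton X-100 lysate); survival by MTT; MCP-1 by ELISA. Concentration effects by randomized block ANOVA; 8–11 independent experiments.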

Row | SMILES | inhibition in vivo at 20 mg/kg (Rattus norvegicus [1]) [%] | IC50 (THP-1 [2]) [µM] | Activity (THP-1 [3]) | IC50 (THP-1 [3]) [µM] | inhibition [4] [%] | Activity (SH-SY5Y) | inhibition in vivo at 20 mg/kg (Rattus norvegicus [5]) [%] | inhibition in vivo at 20 mg/kg (Rattus norvegicus [6]) [%] | inhibition in vivo at 20 mg/kg (Rattus norvegicus [7]) [%] | inhibition in vivo at 20 mg/kg (Rattus norvegicus [8]) [%] | inhibition in vivo at 20 mg/kg (Rattus norvegicus [9]) [%] | ED50 (Rattus norvegicus [10]) [mg/kg] | LD50 at 24 h [11] [mg/kg] | EC50 (THP-1 [12]) [µM] | IC50 (THP-1 [2]; Homo sapiens, THP-1, 24 h, read-out: IC50) [µM]
1 | N#Cc1cnn(-c2ccccc2)c1NC(=O)C(=O)Nc1c(C#N)cnn1-c1ccccc1 | 48 | 250 | Dose-dependent effect | 10 | 14 | Active | 44 | 50 | 58 | 43 | 44 | 17.5 | > 300 | 100 | 
2 | CC(NC(=O)C(=O)Nc1c(C#N)cnn1-c1ccccc1)c1ccccc1 (configuration not stated) | 51 |  |  | 6 | 33.8 | inactive | 50 | 46 | 50 | 39 | 38 | 19.6 | > 300 | 500 | 150

Reference: ChEMBL document CHEMBL1212828, “Synthesis and biological evaluation of novel pyrazole compounds” (Bioorg Med Chem, 2010)
